From ChEMBL document CHEMBL2406965, “Optimization of N-benzoylindazole derivatives as inhibitors of human neutrophil elastase” (J Med Chem, 2013) come the findings set out here.

Calls of active or inactive are those of the source. The rule behind the calls is not given here.

One series has as its target T1, Neutrophil elastase (Homo sapiens, UniProt P08246).
T1 sequence (P08246 whole entry): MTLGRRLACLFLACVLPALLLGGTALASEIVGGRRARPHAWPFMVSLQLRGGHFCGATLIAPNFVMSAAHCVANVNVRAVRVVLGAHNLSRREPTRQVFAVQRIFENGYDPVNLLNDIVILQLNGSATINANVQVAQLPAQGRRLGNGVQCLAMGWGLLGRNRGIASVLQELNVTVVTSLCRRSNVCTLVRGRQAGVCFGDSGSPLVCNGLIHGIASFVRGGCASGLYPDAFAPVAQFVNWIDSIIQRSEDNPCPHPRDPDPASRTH
Put plainly: Inhibition of human neutrophil elastase using N-methylsuccinyl-Ala-Ala-Pro-Val-7-amino-4-methylcoumarin as substrate measured every 30 seconds for 10 mins by fluorescence microplate reader analysis.

A further series concerns the target Prothrombin (Homo sapiens, UniProt P00734). Put plainly: Inhibition of human plasma thrombin using benzonyl-Phe-Val-Arg-7-amino-4-methylcoumarin as substrate by fluorescence microplate reader analysis.
For the next series, the target named is Chymotrypsinogen B (Homo sapiens, UniProt P17538). Put plainly: Inhibition of human pancreatic chymotrypsin using Suc-Ala-Ala-Pro-7-amino-4-methylcoumarin as substrate by fluorescence microplate reader analysis.
Series [1] deals with T2, Urokinase-type plasminogen activator (Homo sapiens, UniProt P00749). Briefly: Inhibition of human urokinase using benzyloxycarbonyl-Gly-Gly-Arg-7-amino-4-methylcoumarin as substrate by fluorescence microplate reader analysis.
The target of series [2] is T3, Plasma kallikrein (Homo sapiens, UniProt P03952). Briefly: Inhibition of human plasma kallikrein using benzyloxycarbonyl-Phe-Arg-7-amino-4-methylcoumarin as substrate at 50 uM by fluorescence microplate reader analysis.
Series [3] addresses T4, Neutrophil elastase (Homo sapiens) (UniProt P08246).
T4 sequence (whole entry): T1 sequence (P08246 whole entry)
Put plainly: Inhibition of human neutrophil elastase using N-methylsuccinyl-Ala-Ala-Pro-Val-7-amino-4-methylcoumarin as substrate at 5 uM after 5 hrs by fluorescence microplate reader analysis.

Series [4] deals with T4, Neutrophil elastase (Homo sapiens). Briefly: Competitive inhibition of human neutrophil elastase using N-methylsuccinyl-Ala-Ala-Pro-Val-7-amino-4-methylcoumarin as substrate by Lineweaver-Burk plot analysis.
Series [5] in a line: Half life in phosphate buffer at pH 7.3. It counts as physicochemical.
Series [6] addresses Cathepsin D (Homo sapiens) (UniProt P07339). Put plainly: Inhibition of human spleen cathepsin D using MOCAc-Gly-Lys-Pro-Ile-Leu-Phe-Phe-Arg-Leu-Lys (Dnp)-D-Arg-NH2 as substrate at 50 uM by fluorescence microplate reader analysis. Summed up:
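Cathepsin D from human spleen, 0.1 U/mL, in 0.1 M sodium acetate pH 5.0 with 5 μM MOCAc peptide substrate, 25 °C. Highest compound concentration tested 50 μM.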

For series [7], the target named is T2, Urokinase-type plasminogen activator. Briefly: Inhibition of human urokinase using benzyloxycarbonyl-Gly-Gly-Arg-7-amino-4-methylcoumarin as substrate at 50 uM by fluorescence microplate reader analysis.
Series [8] deals with T4, Neutrophil elastase (Homo sapiens). Put plainly: Inhibition of human neutrophil elastase using N-methylsuccinyl-Ala-Ala-Pro-Val-7-amino-4-methylcoumarin as substrate at 50 uM measured every 30 seconds for 10 mins by fluorescence microplate reader analysis.
Series [9] has the same target. Put plainly: Inhibition of human neutrophil elastase using N-methylsuccinyl-Ala-Ala-Pro-Val-7-amino-4-methylcoumarin as substrate at 5 uM after 4 hrs by fluorescence microplate reader analysis.
The target is the same in series [10]. Briefly: Reversible inhibition of human neutrophil elastase using N-methylsuccinyl-Ala-Ala-Pro-Val-7-amino-4-methylcoumarin as substrate at 5 uM after 1 to 2 hrs by fluorescence microplate reader analysis.
Series [11] has as its target T3, Plasma kallikrein. Put plainly: Inhibition of human plasma kallikrein using benzyloxycarbonyl-Phe-Arg-7-amino-4-methylcoumarin as substrate by fluorescence microplate reader analysis.

Chain of Cathepsin D (Homo sapiens) (P07339 65-162 limits assumed): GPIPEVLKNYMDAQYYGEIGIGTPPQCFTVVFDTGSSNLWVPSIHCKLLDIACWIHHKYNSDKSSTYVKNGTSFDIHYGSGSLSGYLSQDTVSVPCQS
Chain of Cathepsin D (Homo sapiens) (P07339 169-412 limits assumed): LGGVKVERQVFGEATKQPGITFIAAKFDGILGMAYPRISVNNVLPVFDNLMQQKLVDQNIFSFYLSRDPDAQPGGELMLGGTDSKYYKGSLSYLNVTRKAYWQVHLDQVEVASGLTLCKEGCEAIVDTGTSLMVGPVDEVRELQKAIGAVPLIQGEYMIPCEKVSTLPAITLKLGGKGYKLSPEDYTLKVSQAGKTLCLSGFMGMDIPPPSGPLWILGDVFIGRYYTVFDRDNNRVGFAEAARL
Chain of Chymotrypsinogen B (P17538 34-164 limits assumed, other chains not shown): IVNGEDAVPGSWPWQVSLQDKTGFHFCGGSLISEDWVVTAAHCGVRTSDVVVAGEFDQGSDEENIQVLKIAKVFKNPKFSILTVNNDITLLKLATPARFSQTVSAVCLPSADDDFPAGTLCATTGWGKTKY
Chain of Chymotrypsinogen B (P17538 167-263 limits assumed, other chains not shown): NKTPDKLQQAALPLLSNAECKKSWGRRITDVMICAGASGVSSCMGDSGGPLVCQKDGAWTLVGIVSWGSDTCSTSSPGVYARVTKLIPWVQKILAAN
T3 sequence (P03952 20-390 limits assumed): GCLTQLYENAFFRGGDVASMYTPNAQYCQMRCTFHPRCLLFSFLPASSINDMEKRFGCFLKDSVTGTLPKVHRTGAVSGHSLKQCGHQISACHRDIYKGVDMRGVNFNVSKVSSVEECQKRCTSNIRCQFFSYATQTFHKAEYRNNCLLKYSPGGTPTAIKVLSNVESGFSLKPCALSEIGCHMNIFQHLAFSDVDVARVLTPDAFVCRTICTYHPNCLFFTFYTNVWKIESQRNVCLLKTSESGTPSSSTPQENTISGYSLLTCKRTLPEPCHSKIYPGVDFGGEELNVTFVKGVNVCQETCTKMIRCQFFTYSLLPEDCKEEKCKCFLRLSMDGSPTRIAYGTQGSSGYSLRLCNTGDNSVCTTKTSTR
T3 sequence (P03952 391-638 limits assumed): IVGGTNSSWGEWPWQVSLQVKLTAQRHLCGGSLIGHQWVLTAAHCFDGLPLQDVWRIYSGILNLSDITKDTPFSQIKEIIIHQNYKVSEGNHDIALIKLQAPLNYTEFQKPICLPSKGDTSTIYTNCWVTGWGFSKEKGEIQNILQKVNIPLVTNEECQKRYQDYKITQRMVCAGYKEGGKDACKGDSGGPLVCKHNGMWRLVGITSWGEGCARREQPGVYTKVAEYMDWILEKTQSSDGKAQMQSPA

At Neutrophil elastase, `N#Cc1nn(C(=O)c2ccccc2)c2ccccc12` displayed an IC50 of 0.04 µM.

With `CCOC(=O)c1nn(C(=O)c2cccc(OC)c2)c2ccc([N+](=O)[O-])cc12`, the concentration for half-maximal inhibition (IC50) against Prothrombin came to 0.082 µM; against Chymotrypsinogen B it was 0.021 µM; in [1], 0.48 µM. For the same molecule, the inhibition result at Plasma kallikrein [2] is “inactive”.

`CCOC(=O)c1nn(C(=O)c2cccc(C)c2)c2ccc(NC(=O)C3CC3)cc12`: the IC50 against Neutrophil elastase was 0.012 µM; against Prothrombin, 0.16 µM; at Chymotrypsinogen B, 0.37 µM. The inhibition entry in series [3] and in series [4] was “Active” in each case. In addition, in series [5], the t1/2 was found to be 51.7 min. The inhibition entry (on Plasma kallikrein [2]; in series [6]; in series [7]) was “inactive” each time.

In the case of `COC(=O)c1nn(C(=O)c2cccc(OC)c2)c2ccc(Br)cc12`, at Plasma kallikrein [2], the inhibition entry is “inactive”.

Take `COC(=O)c1nn(C(=O)c2ccsc2)c2ccc(Br)cc12`: half-maximal inhibition on Neutrophil elastase (IC50) was put at 0.16 µM.

For `CCOC(=O)c1nn(C(=O)c2ccccc2)c2ccc([N+](=O)[O-])cc12`, the IC50 against Neutrophil elastase is 0.02 µM.

On to `COC(=O)c1nn(C(=O)c2cccc(C)c2)c2c([N+](=O)[O-])cccc12`, for which, in series [8], the inhibition result is “inactive”.

Take `COC(=O)c1nn(C(=O)c2ccsc2)c2ccc([N+](=O)[O-])cc12`: the IC50 against Neutrophil elastase was found to be 0.05 µM.

With `CCOC(=O)c1nn(C(=O)c2cccc(C)c2)c2ccc([N+](=O)[O-])cc12`, the IC50 against Prothrombin was 0.48 µM; at Chymotrypsinogen B it was 0.04 µM; in series [1], 1.5 µM. Besides, the inhibition result at Plasma kallikrein [2] is “inactive”.

As for `COC(=O)c1nn(C(=O)c2cccc(C)c2)c2ccc(Br)cc12`, the IC50 at Neutrophil elastase was 0.08 µM. The inhibition entry on Plasma kallikrein [2] is “inactive”.

`CCOC(=O)c1nn(C(=O)c2cccc(C)c2)c2ccc(OC)cc12` yielded an IC50 against Neutrophil elastase of 0.14 µM.

Take `CCOC(=O)c1nn(C(=O)c2cccc(C)c2)c2ccc(OC(F)(F)F)cc12`: on Neutrophil elastase, the IC50 stood at 0.11 µM.

On to `CCOC(=O)c1nn(C(=O)c2cccc(C)c2)c2ccc(NC(C)=O)cc12`, for which the IC50 amounted to 0.03 µM at Neutrophil elastase, 0.31 µM on Prothrombin and 13.7 µM in [1]. In [5], this molecule returned a t1/2 of 78.8 min. Moreover, the inhibition result (at Plasma kallikrein [2]; in series [6]) was “inactive” each time. Besides, the inhibition result in series [9] was “Active”.

Turning to `CCOC(=O)c1nn(C(=O)c2cccc(C)c2)c2ccc(N(C)C)cc12`, half-maximal inhibition against Neutrophil elastase (IC50) required 0.14 µM.

For the molecule `COC(=O)c1nn(C(=O)c2cccc(C)c2)c2ccc([N+](=O)[O-])cc12`, the figures for the IC50 (against Prothrombin; in [1]) were 1.1 µM and 0.44 µM, respectively. In addition, the t1/2 in series [5] was determined as 47.8 min. The inhibition result (at Plasma kallikrein [2]; in series [6]) was “inactive” in each case. Besides, the inhibition entry in series [9] was “Active”.

`CCCC(=O)Nc1ccc2c(c1)c(C(=O)OCC)nn2C(=O)c1cccc(C)c1` registered an IC50 against Neutrophil elastase of 0.05 µM.

Take `COC(=O)c1nn(C(=O)c2ccccc2)c2ccc([N+](=O)[O-])cc12`: the IC50 against Neutrophil elastase came out at 0.03 µM; on Prothrombin it was 0.83 µM; at Chymotrypsinogen B, 0.031 µM; at Plasma kallikrein [11], 11.2 µM; in series [1], 0.62 µM. Moreover, the inhibition result in series [10] is “Active”. This molecule had a t1/2 in [5] of 37.9 min. Further, the inhibition result in [6] is “inactive”.

As for `COC(=O)c1nn(C(=O)c2cccc(C)c2)c2cc([N+](=O)[O-])ccc12`, the IC50 at Neutrophil elastase came to 0.02 µM; against Prothrombin, 0.64 µM; against Chymotrypsinogen B, 0.038 µM; in series [1] it was 0.31 µM. Also, in [5], the t1/2 was 41.5 min. Further, the inhibition result (at Plasma kallikrein [2]; in series [6]) was “inactive” throughout.

Take `CCOC(=O)c1nn(C(=O)c2ccsc2)c2ccc([N+](=O)[O-])cc12`: the IC50 stood at 0.03 µM on Neutrophil elastase, 0.37 µM on Prothrombin, 0.046 µM against Chymotrypsinogen B and 25.3 µM in series [1]. Besides, the inhibition entry in series [10] was “Active”. This molecule also yielded a t1/2 in [5] of 32.8 min. Besides, the inhibition entry (at Plasma kallikrein [2]; in series [6]) was “inactive” throughout.

Molecule `CCOC(=O)c1nn(C(=O)c2ccsc2)c2ccc(Br)cc12` yielded an IC50 against Neutrophil elastase of 0.26 µM.

`CCOC(=O)c1nn(C(=O)c2cccc(C)c2)c2ccc(NC(=O)CC)cc12`: the IC50 came out at 0.039 µM on Prothrombin, 0.14 µM on Chymotrypsinogen B and 14.8 µM in [1]. Moreover, the inhibition entry at Plasma kallikrein [2] is “inactive”.

Consider `Cc1cccc(C(=O)n2nc(C#N)c3ccccc32)c1`, for which the IC50 on Prothrombin amounted to 1.9 µM; against Chymotrypsinogen B, 0.066 µM; in [1], 6.6 µM. The inhibition entry on Plasma kallikrein [2] is “inactive”.

With `CCOC(=O)c1nn(C(=O)c2ccccc2)c2ccc(OC)cc12`, half-maximal inhibition on Neutrophil elastase (IC50) was put at 0.08 µM.
